ChEMBL document CHEMBL1133492, “Design, synthesis, and biological evaluation of fluoronitrophenyl substituted folate analogues as potential inhibitors of GAR transformylase and AICAR transformylase” (Bioorg Med Chem Lett, 2000)
pIC50: −log10 of the molar value. Activity calls are given as the source filed them. The rule behind the calls is not given here.

How the values were obtained:
[1] = target: T1, Trifunctional purine biosynthetic protein adenosine-3 (Homo sapiens) (UniProt P22102); assay: In vitro inhibitory activity against Glycinamide ribonucleotide transformylase (GAR Tfase) after 6 hr at 250 uM; assay type: functional
T1 sequence (whole entry): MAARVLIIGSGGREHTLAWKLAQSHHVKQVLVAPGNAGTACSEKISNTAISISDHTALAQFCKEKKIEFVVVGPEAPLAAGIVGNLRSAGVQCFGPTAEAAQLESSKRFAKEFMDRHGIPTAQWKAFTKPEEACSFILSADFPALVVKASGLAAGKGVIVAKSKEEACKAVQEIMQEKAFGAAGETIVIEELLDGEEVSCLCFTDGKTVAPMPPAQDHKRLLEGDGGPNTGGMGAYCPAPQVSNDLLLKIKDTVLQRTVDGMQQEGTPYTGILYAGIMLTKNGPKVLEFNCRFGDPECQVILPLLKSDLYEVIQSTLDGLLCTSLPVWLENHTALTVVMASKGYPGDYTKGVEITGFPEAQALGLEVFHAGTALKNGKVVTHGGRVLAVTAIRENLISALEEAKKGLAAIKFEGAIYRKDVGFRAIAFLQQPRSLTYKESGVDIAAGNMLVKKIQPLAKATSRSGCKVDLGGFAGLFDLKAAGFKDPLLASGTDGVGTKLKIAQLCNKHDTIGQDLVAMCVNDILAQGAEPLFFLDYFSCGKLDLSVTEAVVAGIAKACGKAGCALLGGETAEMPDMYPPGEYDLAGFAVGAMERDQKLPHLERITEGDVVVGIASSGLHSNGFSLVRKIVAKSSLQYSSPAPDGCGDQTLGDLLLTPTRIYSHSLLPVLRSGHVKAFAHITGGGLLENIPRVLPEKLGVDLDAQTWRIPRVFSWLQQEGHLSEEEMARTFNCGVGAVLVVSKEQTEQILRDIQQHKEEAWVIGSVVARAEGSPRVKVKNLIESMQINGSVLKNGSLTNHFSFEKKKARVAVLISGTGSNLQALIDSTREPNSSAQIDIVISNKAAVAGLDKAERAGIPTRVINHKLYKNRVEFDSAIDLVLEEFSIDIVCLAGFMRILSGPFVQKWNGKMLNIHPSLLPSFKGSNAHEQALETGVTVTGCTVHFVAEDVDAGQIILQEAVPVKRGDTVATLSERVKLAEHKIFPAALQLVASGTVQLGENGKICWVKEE

[2] = target: T1, Trifunctional purine biosynthetic protein adenosine-3 (Homo sapiens); assay: In vitro inhibitory activity against Glycinamide ribonucleotide transformylase (GAR Tfase) after 3 min at 250 uM; Not active
[3] = target: Bifunctional purine biosynthesis protein ATIC (Homo sapiens, UniProt P31939); assay: In vitro inhibitory activity against Aminoimidazole carboxamide ribonucleotide transformylase after 12 hr at 250 uM; Not active
[4] = system: CCRF-CEM; assay: Cytotoxicity in the absence of thymidine and hypoxanthine against CCRF-CEM cell line; assay type: functional, cell-based; conditions: Homo sapiens
Summary of the method: (§1)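 CCRF-CEM cells were grown in purine- and pyrimidine-free medium, with thymidine and/or hypoxanthine added or omitted as each line specifies. The cytotoxic potency was reported as an IC50 (µM).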

[5] = system: CCRF-CEM; assay: Cytotoxicity in the absence of thymidine and presence of hypoxanthine against CCRF-CEM cell line; assay type: functional, cell-based; conditions: Homo sapiens; summary of the method: as §1
[6] = target: T1, Trifunctional purine biosynthetic protein adenosine-3 (Homo sapiens); assay: In vitro inhibitory activity against Glycinamide ribonucleotide transformylase (GAR Tfase) after 30 min at 250 uM; Not active
[7] = system: CCRF-CEM; assay: Cytotoxicity in the absence of hypoxanthine and presence of thymidine against CCRF-CEM cell line; assay type: functional, cell-based; conditions: Homo sapiens; summary of the method: as §1
[8] = system: CCRF-CEM; assay: Cytotoxicity in the presence of thymidine and hypoxanthine against CCRF-CEM cell line; assay type: functional, cell-based; conditions: Homo sapiens; summary of the method: as §1

Sequence of Bifunctional purine biosynthesis protein ATIC (P31939 whole entry, looked up): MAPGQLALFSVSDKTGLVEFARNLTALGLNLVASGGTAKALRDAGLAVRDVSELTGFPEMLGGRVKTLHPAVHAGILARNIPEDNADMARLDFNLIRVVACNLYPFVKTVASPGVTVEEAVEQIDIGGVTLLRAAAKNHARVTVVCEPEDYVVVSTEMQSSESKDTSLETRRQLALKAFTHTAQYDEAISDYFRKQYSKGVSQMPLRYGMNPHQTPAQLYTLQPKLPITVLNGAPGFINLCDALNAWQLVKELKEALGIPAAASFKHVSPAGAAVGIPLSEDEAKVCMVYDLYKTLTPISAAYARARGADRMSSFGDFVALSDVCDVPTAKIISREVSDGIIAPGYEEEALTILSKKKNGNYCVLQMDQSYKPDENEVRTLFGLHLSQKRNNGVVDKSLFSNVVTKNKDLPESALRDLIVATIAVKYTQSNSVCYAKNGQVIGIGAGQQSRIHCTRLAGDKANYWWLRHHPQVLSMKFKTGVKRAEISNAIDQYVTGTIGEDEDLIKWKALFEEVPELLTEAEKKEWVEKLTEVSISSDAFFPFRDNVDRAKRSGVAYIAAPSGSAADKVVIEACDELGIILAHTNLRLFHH

inhibition [1]: 59%
inhibition [2]: inactive
inhibition [3]: inactive
inhibition [6]: inactive
SMILES: Nc1nc(N)c(CCCNc2ccc([N+](=O)[O-])c(F)c2F)c(O)n1
pIC50 [4]: 4.12
pIC50 [5]: 4.12
pIC50 [7]: 4.17
pIC50 [8]: 4.14
